Article PMC7141409 (Journal of biomolecular NMR, 2019)

Key:
[1] = chymotrypsin-based two-step assay; cited from earlier work
[2] = tested on: ^15N-OsIAA11^72−125 (W104-P105 peptide bond); assay: Nzz-exchange: catalyzed cis-trans exchange of W104-P105; assay type: biochemical, rice
Method in brief: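 15N-labeled OsIAA11 72–125 substrate (800μM) with 16μM enzyme (LRT2 mutant or homolog) in NMR buffer (50mM KCl, 20mM KPO4, 3mM TCEP, 5mM NaN3, 0.1% protease inhibitor cocktail, pH=6.67). Protein concentrations were set by A280 using theoretical extinction coefficients. Nzz-exchange spectra were processed to give the observed cis-trans exchange rate (kexobs) of the W104-P105 bond with uncertainties.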

| Substance | Catalytic activity on W-P substrate [1] | Nzz exchange crosspeaks / activity ([2]; 16μM enzyme, 800μM OsIAA11^72–125) | Nzz-measured kexobs ([2]; 1H-15N Nzz exchange, 16μM enzyme, 800μM OsIAA11^72–125, NMR buffer pH=6.67) [s⁻¹] | Activity relative to WT LRT2 on OsIAA11 ([2]; Nzz, % of WT LRT2 activity) [%] |
| --- | --- | --- | --- | --- |
| hCypA W121A: hCypA W121A mutant | negligible catalytic activity |  |  |  |
| hCypA: human cyclophilin A [reference compound] |  | clear exchange crosspeaks | 0.69 ± 0.04 | 110 |
